From ChEMBL document CHEMBL5724801, “EUbOPEN Chemogenomics Library - Multiplex” (2024)
Values joined by “and” are separate entries in the source; they are usually repeats but may differ in a detail not shown here. Identical values can stand only once.

Key:
HEK-293T = experiment: Multiplex assay against HEK293T; format: toxicity, cell-based; details: human
Procedure, shortened: (§1)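 Imaging took place on a CQ1 microscope at 37°C and 5% CO2 once compound had been added to live cells stained at seeding with Hoechst33342, BioTracker Green Microtubule Cytoskeleton Dye, MitoTracker Red and Annexin V Alexa Fluor 680. CellPathfinder machine-learning gating classed cells as Hoechst high-intensity objects or normal cells, classed normal cells as having healthy, pyknosed or fragmented nuclei, and classed pyknosed cells as mitotic or apoptotic. Tubulin, mitochondrial-mass and membrane-permeability phenotypes are per cents of the healthy-nucleus cells.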

U2OS = experiment: Multiplex assay against U2OS; format: toxicity, cell-based; details: human; procedure, shortened: as §1
[1] = 24 h, 10 µM, compound concentration 10 uM
[2] = 48 h, 1 µM, compound concentration 1 uM
[3] = 48 h, 10 µM, compound concentration 10 uM
[4] = 12 h, 1 µM, compound concentration 1 uM
[5] = 12 h, 10 µM, compound concentration 10 uM
[6] = 24 h, 1 µM, compound concentration 1 uM

CCc1cc2cc(NS(=O)(=O)c3ccc(C#N)cc3)ccc2n(CC)c1=O
Population Apoptotic (%) (HEK-293T; [1]): 33% and 63% | Population Fragmented Nuclei (%) (HEK-293T; [1]): 9% and 10% | Population Healthy Nuclei (%) (HEK-293T; [1]): 80% and 73% | Population Hoechst High Intensity Objects (%) (HEK-293T; [1]): 6% and 17% | Population Membrane Permeable-Phenotype (%) (HEK-293T; [1]): 0% and 1% | Population Mitochondria Different-Phenotype (%) (HEK-293T; [1]): 36% and 58% | Population Mitotic Cells (%) (HEK-293T; [1]): 66% and 36% | Population Normal (%) (HEK-293T; [1]): 93% and 82% | Population Pyknosed Nuclei (%) (HEK-293T; [1]): 10% and 16% | Population Tubulin-Different-Phenotype (%) (HEK-293T; [1]): 32% and 29% | Total Cell Count (HEK-293T; [1]): 478 and 332 | Population Apoptotic (%) (HEK-293T; [2]): 30% and 38% | Population Fragmented Nuclei (%) (HEK-293T; [2]): 11% and 14% | Population Healthy Nuclei (%) (HEK-293T; [2]): 81% and 79% | Population Hoechst High Intensity Objects (%) (HEK-293T; [2]): 2% and 4% | Population Membrane Permeable-Phenotype (%) (HEK-293T; [2]): 1% | Population Mitochondria Different-Phenotype (%) (HEK-293T; [2]): 11% and 23% | Population Mitotic Cells (%) (HEK-293T; [2]): 69% and 61% | Population Normal (%) (HEK-293T; [2]): 97% and 95% | Population Pyknosed Nuclei (%) (HEK-293T; [2]): 6% and 5% | Population Tubulin-Different-Phenotype (%) (HEK-293T; [2]): 13% and 12% | Total Cell Count (HEK-293T; [2]): 878 and 608 | Population Apoptotic (%) (HEK-293T; [3]): 26% and 47% | Population Fragmented Nuclei (%) (HEK-293T; [3]): 14% and 16% | Population Healthy Nuclei (%) (HEK-293T; [3]): 78% and 73% | Population Hoechst High Intensity Objects (%) (HEK-293T; [3]): 4% and 10% | Population Membrane Permeable-Phenotype (%) (HEK-293T; [3]): 1% | Population Mitochondria Different-Phenotype (%) (HEK-293T; [3]): 23% and 40% | Population Mitotic Cells (%) (HEK-293T; [3]): 73% and 52% | Population Normal (%) (HEK-293T; [3]): 95% and 89% | Population Pyknosed Nuclei (%) (HEK-293T; [3]): 6% and 9% | Population Tubulin-Different-Phenotype (%) (HEK-293T; [3]): 20% and 23% | Total Cell Count (HEK-293T; [3]): 734 and 383 | Population Apoptotic (%) (U2OS; [4]): 88% and 100% | Population Fragmented Nuclei (%) (U2OS; [4]): 30% and 26% | Population Healthy Nuclei (%) (U2OS; [4]): 60% and 70% | Population Hoechst High Intensity Objects (%) (U2OS; [4]): 3% and 1% | Population Membrane Permeable-Phenotype (%) (U2OS; [4]): 4% and 8% | Population Mitochondria Different-Phenotype (%) (U2OS; [4]): 2% | Population Mitotic Cells (%) (U2OS; [4]): 11% and 0% | Population Normal (%) (U2OS; [4]): 96% and 98% | Population Pyknosed Nuclei (%) (U2OS; [4]): 9% and 3% | Population Tubulin-Different-Phenotype (%) (U2OS; [4]): 2% and 7% | Total Cell Count (U2OS; [4]): 286 and 113 | Population Apoptotic (%) (U2OS; [5]): 66% and 87% | Population Fragmented Nuclei (%) (U2OS; [5]): 28% and 13% | Population Healthy Nuclei (%) (U2OS; [5]): 64% and 80% | Population Hoechst High Intensity Objects (%) (U2OS; [5]): 2% | Population Membrane Permeable-Phenotype (%) (U2OS; [5]): 9% and 6% | Population Mitochondria Different-Phenotype (%) (U2OS; [5]): 3% | Population Mitotic Cells (%) (U2OS; [5]): 33% and 12% | Population Normal (%) (U2OS; [5]): 97% | Population Pyknosed Nuclei (%) (U2OS; [5]): 6% and 5% | Population Tubulin-Different-Phenotype (%) (U2OS; [5]): 4% | Total Cell Count (U2OS; [5]): 220 and 139 | Population Apoptotic (%) (U2OS; [6]): 85% and 88% | Population Fragmented Nuclei (%) (U2OS; [6]): 29% and 16% | Population Healthy Nuclei (%) (U2OS; [6]): 61% and 75% | Population Hoechst High Intensity Objects (%) (U2OS; [6]): 2% and 1% | Population Membrane Permeable-Phenotype (%) (U2OS; [6]): 9% and 7% | Population Mitochondria Different-Phenotype (%) (U2OS; [6]): 2% and 7% | Population Mitotic Cells (%) (U2OS; [6]): 14% and 11% | Population Normal (%) (U2OS; [6]): 97% and 98% | Population Pyknosed Nuclei (%) (U2OS; [6]): 8% and 7% | Population Tubulin-Different-Phenotype (%) (U2OS; [6]): 6% and 3% | Total Cell Count (U2OS; [6]): 335 and 126 | Population Apoptotic (%) (U2OS; [1]): 95% and 80% | Population Fragmented Nuclei (%) (U2OS; [1]): 23% and 14% | Population Healthy Nuclei (%) (U2OS; [1]): 67% and 79% | Population Hoechst High Intensity Objects (%) (U2OS; [1]): 3% | Population Membrane Permeable-Phenotype (%) (U2OS; [1]): 4% and 6% | Population Mitochondria Different-Phenotype (%) (U2OS; [1]): 2% | Population Normal (%) (U2OS; [1]): 96% | Population Pyknosed Nuclei (%) (U2OS; [1]): 9% and 6% | Population Tubulin-Different-Phenotype (%) (U2OS; [1]): 1% and 2% | Total Cell Count (U2OS; [1]): 263 and 159 | Population Apoptotic (%) (U2OS; [2]): 89% and 84% | Population Fragmented Nuclei (%) (U2OS; [2]): 21% and 19% | Population Healthy Nuclei (%) (U2OS; [2]): 70% and 73% | Population Hoechst High Intensity Objects (%) (U2OS; [2]): 2% and 3% | Population Membrane Permeable-Phenotype (%) (U2OS; [2]): 6% | Population Mitochondria Different-Phenotype (%) (U2OS; [2]): 3% and 5% | Population Mitotic Cells (%) (U2OS; [2]): 10% and 15% | Population Normal (%) (U2OS; [2]): 97% and 96% | Population Pyknosed Nuclei (%) (U2OS; [2]): 8% and 6% | Population Tubulin-Different-Phenotype (%) (U2OS; [2]): 2% and 3% | Total Cell Count (U2OS; [2]): 450 and 192 | Population Apoptotic (%) (U2OS; [3]): 88% and 96% | Population Fragmented Nuclei (%) (U2OS; [3]): 18% and 15% | Population Healthy Nuclei (%) (U2OS; [3]): 72% and 73% | Population Hoechst High Intensity Objects (%) (U2OS; [3]): 3% and 2% | Population Membrane Permeable-Phenotype (%) (U2OS; [3]): 6% and 8% | Population Mitochondria Different-Phenotype (%) (U2OS; [3]): 2% and 3% | Population Mitotic Cells (%) (U2OS; [3]): 11% and 3% | Population Normal (%) (U2OS; [3]): 96% and 97% | Population Pyknosed Nuclei (%) (U2OS; [3]): 9% and 11% | Population Tubulin-Different-Phenotype (%) (U2OS; [3]): 3% and 7% | Total Cell Count (U2OS; [3]): 387 and 248
